Data reported in ChEMBL document CHEMBL4251616, “Multifunctional thiosemicarbazones and deconstructed analogues as a strategy to study the involvement of metal chelation, Sigma-2 (σ2) receptor and P-gp protein in the cytotoxic action: In vitro and in vivo activity in pancreatic tumors” (Eur J Med Chem, 2018).

Tests used:
[1] = target: ATP-dependent translocase ABCB1 (Homo sapiens, UniProt P08183); assay: Inhibition of human MDR1 expressed in MDCK-MDR1 cells assessed as calcein cell accumulation after 30 mins by spectrofluorimetry; type: cell-based
ATP-dependent translocase ABCB1, sequence (P08183 whole entry): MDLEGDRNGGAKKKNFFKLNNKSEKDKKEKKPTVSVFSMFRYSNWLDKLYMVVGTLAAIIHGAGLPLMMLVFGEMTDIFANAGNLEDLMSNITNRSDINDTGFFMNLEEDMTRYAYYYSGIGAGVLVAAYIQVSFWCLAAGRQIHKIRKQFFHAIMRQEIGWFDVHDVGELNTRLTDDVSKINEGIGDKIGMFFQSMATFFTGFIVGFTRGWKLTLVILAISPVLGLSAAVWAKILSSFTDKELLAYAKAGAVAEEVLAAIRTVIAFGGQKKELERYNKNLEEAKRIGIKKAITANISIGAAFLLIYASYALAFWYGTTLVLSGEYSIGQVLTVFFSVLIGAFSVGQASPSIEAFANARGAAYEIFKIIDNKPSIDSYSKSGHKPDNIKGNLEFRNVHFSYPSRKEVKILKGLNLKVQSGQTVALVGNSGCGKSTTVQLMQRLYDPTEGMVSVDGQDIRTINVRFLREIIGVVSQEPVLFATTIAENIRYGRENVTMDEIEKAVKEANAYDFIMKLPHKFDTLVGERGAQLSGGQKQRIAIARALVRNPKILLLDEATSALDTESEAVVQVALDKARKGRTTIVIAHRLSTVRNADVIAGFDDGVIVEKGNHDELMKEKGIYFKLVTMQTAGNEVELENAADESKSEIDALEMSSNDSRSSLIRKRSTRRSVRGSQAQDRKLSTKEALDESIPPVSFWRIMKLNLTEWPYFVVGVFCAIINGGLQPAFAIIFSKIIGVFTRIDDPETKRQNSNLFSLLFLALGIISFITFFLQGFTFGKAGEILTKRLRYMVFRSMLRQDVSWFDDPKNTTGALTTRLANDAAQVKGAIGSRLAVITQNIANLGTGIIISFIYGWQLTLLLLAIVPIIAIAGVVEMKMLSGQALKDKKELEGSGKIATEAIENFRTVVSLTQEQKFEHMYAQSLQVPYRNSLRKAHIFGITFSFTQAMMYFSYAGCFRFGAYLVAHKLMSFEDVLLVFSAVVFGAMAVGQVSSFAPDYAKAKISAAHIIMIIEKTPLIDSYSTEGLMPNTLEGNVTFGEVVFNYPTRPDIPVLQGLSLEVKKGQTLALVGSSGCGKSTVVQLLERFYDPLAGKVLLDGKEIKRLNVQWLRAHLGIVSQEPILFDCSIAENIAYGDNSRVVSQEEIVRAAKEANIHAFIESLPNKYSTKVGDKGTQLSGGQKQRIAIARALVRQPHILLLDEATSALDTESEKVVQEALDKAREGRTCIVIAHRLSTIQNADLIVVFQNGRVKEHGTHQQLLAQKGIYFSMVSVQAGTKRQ
Procedure, shortened: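 Confluent MDCK-MDR1 monolayers given test compound (0.1-100 µM) for 30 min at 37 °C, then calcein-AM at 2.5 µM final for 30 min. Washed with ice-cold PBS and read at ex 485 / em 535 nm. Fluorescence rise over untreated basal level fitted against log dose to give EC50; n ≥ 3 experiments in duplicate.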

Panc02 = assay: Cytotoxicity against mouse Panc02 cells after 48 hrs by MTT assay; type: functional, cell-based; settings: Panc02, 48 h
Procedure, shortened: (§1)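 Pancreatic lines kept at 37 °C, 5% CO2. AsPC1, BxPC3 and Panc02 grown in RPMI with 10% FBS. MIAPaCa2 in DMEM with 10% FBS and 2.5% horse serum. PANC1 in DMEM with 10% FBS. KCKO in RPMI with 10% FBS plus pyruvate, HEPES and glutamine. KP02 in DMEM/F12 with 10% FBS.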

[2] = Cytotoxicity against mouse Kp02 cells after 48 hrs by MTT assay; type: functional, cell-based; procedure, shortened: as §1
[3] = Cytotoxicity against mouse KCKO cells after 48 hrs by MTT assay; type: functional, cell-based; procedure, shortened: as §1
MIA PaCa-2 = assay: Cytotoxicity against human MIAPaCa2 cells after 48 hrs by MTT assay; type: functional, cell-based; settings: MIA PaCa-2, 48 h; procedure, shortened: as §1
BXPC-3 = assay: Cytotoxicity against human BxPC3 cells after 48 hrs by MTT assay; type: functional, cell-based; settings: BXPC-3, 48 h; procedure, shortened: as §1
ASPC1 = assay: Cytotoxicity against human AsPC1 cells after 48 hrs by MTT assay; type: functional, cell-based; settings: ASPC1, 48 h; procedure, shortened: as §1

c1ccc2c(c1)ccn2CCCCN1CCN(C2CCCCC2)CC1
EC50 [1]: 0.46 µM | EC50 (Panc02): > 100 µM | EC50 [2]: 70 µM | EC50 [3]: 67 µM | EC50 (MIA PaCa-2): 79 µM | EC50 (BXPC-3): > 100 µM | EC50 (ASPC1): > 100 µM

COc1cc2c(cc1OC)CN(CCCCn1ccc3ccccc31)CC2
EC50 [1]: 6.09 µM | EC50 (Panc02): > 100 µM | EC50 [2]: 49 µM | EC50 [3]: 77 µM | EC50 (MIA PaCa-2): 40 µM | EC50 (BXPC-3): > 100 µM | EC50 (ASPC1): > 100 µM
